# Test results: PubChem BioAssay
# Values without a mark were called inactive. Records with an inconclusive call do not appear. Calls of active or inactive are those of the source.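 Rule for the calls, unless noted: active = viability increase at or above a cutoff of the median across tested compounds plus 3 SD (cut at about 8.5% in these data, passing the limit was not always enough); inconclusive = some gains above the cutoff, reason not given; inactive = the rest.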
# Tests used:
# [1] = OD615 S. cerevisiae growth inhibition, permissive medium, pilot counter-assay, permissive growth control for S. cerevisiae lifespan shortening project (AID 705;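 active = growth inhibition above 25% in both replicates, a cutoff set 3 SD above the mean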); details: OD615, 24 h, at 10 µM, hits give high values
# Method in brief: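 System: S. cerevisiae with engineered DeaD lifespan system. Medium: SC raffinose/galactose permissive medium. Doses: single compound dose of 10 µM, 0.25% DMSO final. Schedule: 24 h exposure, 30 °C. Measured by: OD615 turbidity read. Read-out: growth inhibition.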
# [2] = Restrictive medium S. cerevisiae growth inhibition, OD615, pilot screen of yeast lifespan reduction project, restrictive growth control (AID 706;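 active = growth inhibition above a set limit, 3 SD over mean compound inhibition, in both replicates, cut at about 43% in these data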;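 note: modified DeaD lifespan yeast strain shifted to restrictive glucose medium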); details: OD615, 48 h, at 10 µM, hits give high values
# Method in brief: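 Assay system – genetically modified Saccharomyces cerevisiae, DeaD replicative lifespan assay strain · Medium – CSMM-D glucose medium · Doses – 10 µM compound, 0.25% DMSO · Times – 4 h pre-incubation, 48 h exposure at 30 °C · Signal – optical density at 615 nm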
# [3] = viability gain of MRP-1-high H69AR cells under doxorubicin, pilot screen, MRP-1 activator project, CellTiter-Glo, duplicate (AID 807); details: H69AR viability with doxorubicin, CellTiter-Glo luminescence; at 10 µM; hits give high values;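 note: compound pretreatment 18-22 h then 72 h combined with doxorubicin; 0% = doxorubicin alone and 100% = vehicle without doxorubicin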
# [4] = growth suppression of beta-catenin knockout HCT116, pilot screen, human colon tumor cells (AID 823;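 active = cell viability at or below a set limit in both duplicate runs, the limit being the all-compound median minus 4 SD, cut at about 23% in these data, passing the limit was not always enough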;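 note: 0% = wells killed by 20 µM Hyamine and 100% = untreated DMSO cell wells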); details: CellTiter-Glo, 60 h, at 10 µM, hits give low values
# [5] = growth suppression of PTEN-deleted HCT116, pilot screen, cell-based, HCT116 clonal line, CellTiter-Glo (AID 824;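 active = viability at or below 27.92% in each of two runs, the all-compound median minus 4 SD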;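 note: 0% = 20 µM Hyamine control and 100% = vehicle cell control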); details: 60 h, at 10 µM, hits give low values
# [6] = inhibitors of the yeast RAM network, pilot screen, dse1pr::URA3 reporter, 5-FOA selection (AID 869;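 active = inhibition over a set limit, the all-compound mean plus 3 SD, in both replicate runs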;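 note: 0% = DMSO wells with no growth and 100% = 10 µM 1-NA-PP1 with full growth; RAM network block rescues cells from 5-FOA so hits raise OD615 growth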); details: S. cerevisiae dse1pr::URA3 5-FOA growth, OD615, 2 d; at 10 µM; hits give high values; strain carries analog-sensitive mutant Cbk1 kinase
# [7] = RAM signaling pathway blockade in yeast – S. cerevisiae, Pdr1DBD-CYC8 efflux-inhibited sensitized strain, primary screen (AID 1298;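 active = RAM network inhibition above 8.4% in each of two replicates, 3 SD over the compound average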;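 note: 0% = DMSO untreated cells without growth and 100% = 10 µM 1-NA-PP1 full growth; higher means more yeast growth rescued from 5-FOA killing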); details: S. cerevisiae cbk1-as DSE1-URA3 strain, 5-FOA growth OD615, 2 d; at 50 µM; hits give high values
SMILES,growth inhibition [1],growth inhibition [2],viability increase [3],viability [4],viability [5],inhibition [6],RAM network inhibition [7]
COc1ccc(C2CC(=O)N3CN(c4ccccc4F)CSC3=C2C#N)cc1OC (configuration not stated),7.21%,19.4%,-1.47%,107%,95.5%,1.22%,1.24%
CCOCCOCN(C#N)c1nc(OC)nc(N(C)C)n1,-5.92%,0.69%,1.74%,102%,99.9%,0.555%,2.46%
O=C(NCCCN1CCC(Cc2ccccc2)CC1)C1CCC(=O)N1C1CCCC1 (configuration not stated),0.095%,10.8%,-0.92%,79.7%,96.9%,0.3%,1.85%
Cc1ccc(N)c(C(O)(C(F)(F)F)C(F)(F)F)c1,-4.98%,-2.67%,2.71%,105%,99.6%,-0.695%,2.27%
c1ccc2cc3[nH]c(CN4CCCCC4)nc3cc2c1,-19.8%,-13.4%,-2.94%,95.9%,87.6%,1.58%,5.29%
O=C(c1ccccc1F)N1CCN(S(=O)(=O)c2ccc3c(c2)OCCO3)CC1,-6.31%,3.28%,-5.24%,90.5%,91.3%,3.16%,2.93%
CCN1CCCC1CNC(=O)c1cc2c(-c3ccc(Cl)cc3)nn(C)c2s1 (configuration not stated),-7.45%,10.1%,-8.33%,2.03% (active),2.04% (active),1.31%,8.33%
O=C(NCc1ccc2c(c1)OCO2)c1ccc(NC(=O)C2CCCO2)cc1 (configuration not stated),-11%,-20.2%,-2.17%,102%,103%,3.76%,4.81%
CC(=O)Nc1nc(CC(=O)c2ccccc2)cs1,-2.4%,-4.14%,-0.56%,102%,98.9%,1.15%,0.47%
CCCCC(CC)CNC(=O)CCS(=O)(=O)c1cccc2nsnc12 (configuration not stated),-14.8%,-21.5%,-2.97%,85.7%,91.7%,3.19%,4.78%
CC(=O)c1ccc(Nc2cc(C)nc3nc(C)nn23)cc1,-0.07%,-9.04%,-3.3%,103%,100%,0.72%,-1.56%
CCc1c(C)sc(NC(=O)c2cccs2)c1C(=O)OC(C)C,-3.37%,5.3%,4.48%,77.5%,79.1%,1.9%,5.72%
C=CC(C)Sc1nc2c(c(=O)n(C)c(=O)n2C)n1Cc1ccccc1Cl (configuration not stated),-3.12%,-2.02%,-3.37%,100%,99.3%,0.785%,5.22%
Cc1c(C(=O)NCc2ccc3c(c2)OCO3)oc2ccccc12,1.35%,16%,-0.04%,108%,98.9%,-0.54%,5.64%
CC(=O)c1ccc(N2CCN(C(=O)c3cc4c(-c5ccccc5F)nn(C)c4s3)CC2)cc1,3.9%,2.33%,-2.9%,66%,78%,2.27%,6.5%
CC(C)c1nnc(NC(=O)c2ccc(S(=O)(=O)N3CCOCC3)cc2)s1,-15%,-24.1%,-1%,104%,99.3%,2.56%,6.74%
Brc1cnc(N2CCCC2)nc1N1CCCCC1,-5.12%,2.11%,-2.63%,86.2%,84.4%,2.09%,0%
Cn1c(=O)c2c(SCC(=O)N3CCC(Cc4ccccc4)CC3)nc(C3CC3)nc2n(C)c1=O,-0.44%,-9.93%,-1.06%,92.9%,88.1%,1.28%,0.47%

SMILES,growth inhibition [1],growth inhibition [2],viability increase [3],viability [4],viability [5],inhibition [6],RAM network inhibition [7]
COc1cc(C(=O)NCC(c2cccnc2)N2CCN(c3ccccc3)CC2)cc(OC)c1OC (configuration not stated),-6.31%,-10.5%,-4.26%,98.4%,92.5%,2.09%,2.64%
COc1ccc(C(=O)N2CCN(c3ccc(C)c(C)c3)CC2)cc1OC,-6.27%,-4.04%,-0.89%,99.5%,92%,0.21%,2.55%
CCCCCOC(=O)C1=C(C)NC(=O)NC1c1ccccc1OCC (configuration not stated),-2.38%,11.9%,-0.2%,69.8%,69.7%,0.45%,1.97%
COc1ccc(C(=O)c2cn[nH]c2-c2cc(Cl)ccc2O)cc1,3.93%,4.28%,-1.77%,87.7%,78.7%,1.17%,3.53%
Cc1ccc(C)c(N2CCN(C(=O)CCS(=O)(=O)c3cccc4nonc34)CC2)c1,-16.3%,-12.5%,-5.38%,88.8%,91.8%,1.31%,6.07%
N#CC1=C2SCN(Cc3ccccc3)CN2C(=O)CC1c1cccs1 (configuration not stated),9.16%,30.2%,-2.91%,94.3%,86%,0.535%,4.04%
COc1ccc(-n2c3c(cc(C(=O)Nc4ccc5c(c4)C(=O)NC5=O)c2=O)C(=O)CCC3)cc1,-7.19%,-10.4%,0.08%,102%,102%,1.77%,3.06%
O=C(O)c1cc(S(=O)(=O)N2CCCCCC2)c(Cl)cc1Cl,-2.36%,-0.81%,-0.57%,90.4%,101%,1.18%,6.2%
O=C(CSc1nc2c(cnn2-c2ccc(F)cc2)c(=O)[nH]1)N1CCOCC1,-14.2%,-19.8%,-3.32%,96.7%,91.4%,3.16%,6.85%
CCOC(=O)CSc1nc2c(c(=O)n1-c1ccc(OC)cc1)SCC2,-4.98%,-0.425%,0.37%,99.5%,98.6%,1.04%,7.6%
COc1ccccc1NC(=O)CSc1nnc(C)o1,-7.09%,-9.04%,-1.19%,101%,102%,2.02%,2.69%
O=C(CN1CCOCC1)Nc1cc(Cl)ccc1Cl,-13.4%,-2.5%,-2.37%,92.6%,101%,2.6%,1.66%
O=C(CCCc1c[nH]c2ccccc12)N1CCN(c2ccc(N3CCOCC3)nn2)CC1,-2.69%,-3.36%,-1.4%,102%,105%,0.485%,-0.41%
COC(=O)c1ccccc1NC(NC(=O)c1ccco1)C(=O)c1ccc(C)cc1 (configuration not stated),-0.235%,-5.5%,-4.41%,79%,70.3%,4.25%,7.66%
Cc1cc(C)n2c(SCC(=O)Nc3ccccc3)nnc2n1,-7.49%,-9.43%,-2.57%,102%,91.4%,1.94%,-0.67%
CCCC(=O)C1=C(O)C(C(=O)OC)C(C)(C)CC1=Nc1ccncc1 (configuration not stated),0.755%,9.75%,-2.84%,96.7%,94.6%,0.73%,0.11%
CCC/C(O)=C1\C(=O)CC(C)(C)CC1=Nc1ccccc1OC,-18.3%,-21.1%,-2.83%,87.6%,87%,3.95%,9.85%
COCCCNC(=O)COc1cc(C)c(Cl)c(C)c1,-3.79%,-2.48%,-1.76%,95.5%,96.3%,-0.185%,1.45%
